Assay results as given in ChEMBL document CHEMBL2034857, “Discovery of the macrocycle (9E)-15-(2-(pyrrolidin-1-yl)ethoxy)-7,12,25-trioxa-19,21,24-triaza-tetracyclo[18.3.1.1(2,5).1(14,18)]hexacosa-1(24),2,4,9,14(26),15,17,20,22-nonaene (SB1578), a potent inhibitor of janus kinase 2/fms-like tyrosine kinase-3 (JAK2/FLT3) for the treatment of rheumatoid …” (J Med Chem, 2012).

Legend:
hERG = hERG (Homo sapiens, UniProt Q12809); test: Displacement of dofetilide from human ERG at 10 uM; conditions: probe dofetilide
[1] = target: Non-receptor tyrosine-protein kinase TYK2 (Homo sapiens, UniProt P29597); test: Inhibition of TYK2
Sequence of Non-receptor tyrosine-protein kinase TYK2 (P29597 whole entry): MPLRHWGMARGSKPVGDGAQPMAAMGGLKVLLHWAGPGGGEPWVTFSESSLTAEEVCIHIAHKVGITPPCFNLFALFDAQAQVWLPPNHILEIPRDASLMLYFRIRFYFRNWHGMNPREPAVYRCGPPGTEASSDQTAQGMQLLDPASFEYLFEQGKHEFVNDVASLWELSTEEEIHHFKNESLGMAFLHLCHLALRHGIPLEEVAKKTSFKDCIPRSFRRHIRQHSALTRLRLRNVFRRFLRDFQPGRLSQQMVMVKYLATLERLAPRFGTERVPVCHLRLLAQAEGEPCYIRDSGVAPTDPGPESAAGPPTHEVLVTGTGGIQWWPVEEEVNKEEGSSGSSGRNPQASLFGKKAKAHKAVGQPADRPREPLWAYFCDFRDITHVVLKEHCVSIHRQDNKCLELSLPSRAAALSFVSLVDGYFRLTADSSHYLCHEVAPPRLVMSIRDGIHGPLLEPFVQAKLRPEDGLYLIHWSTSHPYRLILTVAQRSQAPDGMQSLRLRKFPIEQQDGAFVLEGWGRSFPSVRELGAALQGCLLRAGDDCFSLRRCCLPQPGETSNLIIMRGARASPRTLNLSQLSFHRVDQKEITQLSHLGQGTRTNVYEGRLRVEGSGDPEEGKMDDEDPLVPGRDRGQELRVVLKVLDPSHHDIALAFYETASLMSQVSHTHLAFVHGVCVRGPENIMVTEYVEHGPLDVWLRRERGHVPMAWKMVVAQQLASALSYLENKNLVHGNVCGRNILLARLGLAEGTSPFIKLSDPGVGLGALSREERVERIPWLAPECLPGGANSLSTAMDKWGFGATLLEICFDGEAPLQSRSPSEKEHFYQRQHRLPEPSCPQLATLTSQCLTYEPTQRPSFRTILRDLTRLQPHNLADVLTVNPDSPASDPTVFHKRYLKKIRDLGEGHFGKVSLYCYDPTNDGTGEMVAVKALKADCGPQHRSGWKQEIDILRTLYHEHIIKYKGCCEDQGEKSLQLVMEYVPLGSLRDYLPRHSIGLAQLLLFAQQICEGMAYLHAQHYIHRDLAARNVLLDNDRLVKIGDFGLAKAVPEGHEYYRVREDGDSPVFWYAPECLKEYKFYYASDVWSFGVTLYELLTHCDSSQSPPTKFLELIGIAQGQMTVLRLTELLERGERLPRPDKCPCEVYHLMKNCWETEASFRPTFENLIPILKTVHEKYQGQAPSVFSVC

[2] = Tmax in Wistar rat at 50 mg/kg, po; assay type: ADME, organism-based; design: dose 50 mg/kg, route oral; conditions: in vivo
Outline: (§1)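 Single oral dose by gavage as suspension in 0.5% methylcellulose/0.1% Tween 80 (mouse, rat, monkey) or in gelatin capsules (dog). Serial blood samples taken from 0 to 24 h into K3EDTA tubes; plasma stored at −70 °C until analysis. Parameters derived by noncompartmental methods. Rat, dog and monkey n = 3; mouse values estimated from mean concentration-time data, n = 3 mice per time point.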

[3] = Plasma protein binding in mouse at 1000 ng/mL by equilibrium dialysis; assay type: ADME, cell-free; conditions: read-out: PPB (converted)
Outline: (§2)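 Equilibrium dialysis of plasma (mouse, rat, dog, monkey, human) spiked to 1000 ng/mL final against PBS, 4 h at 37 °C; buffer side extracted with MTBE in triplicate and analyzed by LC-MS/MS.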

[4] = Half life in mouse liver microsomes; assay type: ADME, Microsome
Cytochrome P450 1A2 [5] = target: T1, Cytochrome P450 1A2 (Homo sapiens, UniProt P05177); test: Induction of CYP1A2 in human liver microsomes; assay type: ADME, Microsome
T1 sequence (P05177 whole entry): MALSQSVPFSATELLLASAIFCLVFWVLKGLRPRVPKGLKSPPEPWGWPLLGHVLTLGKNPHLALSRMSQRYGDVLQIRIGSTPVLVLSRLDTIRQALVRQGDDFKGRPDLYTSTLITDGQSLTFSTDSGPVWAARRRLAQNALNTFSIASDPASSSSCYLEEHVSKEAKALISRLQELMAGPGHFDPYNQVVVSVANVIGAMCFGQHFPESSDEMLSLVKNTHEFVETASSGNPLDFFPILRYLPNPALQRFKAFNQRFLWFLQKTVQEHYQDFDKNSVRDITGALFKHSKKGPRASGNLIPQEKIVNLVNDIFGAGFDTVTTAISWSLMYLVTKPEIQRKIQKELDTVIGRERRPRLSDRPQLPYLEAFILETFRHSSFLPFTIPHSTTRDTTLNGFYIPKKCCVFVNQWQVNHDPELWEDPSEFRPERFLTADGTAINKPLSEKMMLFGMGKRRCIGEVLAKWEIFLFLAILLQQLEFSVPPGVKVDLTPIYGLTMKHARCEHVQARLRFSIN

BaF3 = test: Antiproliferative activity against mouse BAF3 cells expressing JAK2 V617F mutant after 48 hrs by luciferase reporter gene assay; assay type: functional; conditions: BaF3, 48 h
[6] = AUC (0 to infinity) in rhesus monkey at 20 mg/kg, po; assay type: ADME, organism-based, Macaca mulatta; design: time infinity, dose 20 mg/kg, route oral; conditions: plasma
Outline: (§3)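 Single oral gavage at 50 (mouse, rat), 5 (dog) or 20 (monkey) mg/kg; rodents and monkeys received suspensions in 0.5% methylcellulose/0.1% Tween 80, dogs gelatin capsules. Serial blood taken 0–24 h into K3EDTA, plasma stored at −70 °C. Parameters estimated by noncompartmental analysis, n = 3 per species (mouse values from mean concentration–time data, 3 mice per time point).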

[7] = target: Voltage-gated inwardly rectifying potassium channel KCNH2 (Homo sapiens, UniProt Q12809); test: Displacement of dofetilide from human ERG
Sequence of Voltage-gated inwardly rectifying potassium channel KCNH2 (Q12809 whole entry): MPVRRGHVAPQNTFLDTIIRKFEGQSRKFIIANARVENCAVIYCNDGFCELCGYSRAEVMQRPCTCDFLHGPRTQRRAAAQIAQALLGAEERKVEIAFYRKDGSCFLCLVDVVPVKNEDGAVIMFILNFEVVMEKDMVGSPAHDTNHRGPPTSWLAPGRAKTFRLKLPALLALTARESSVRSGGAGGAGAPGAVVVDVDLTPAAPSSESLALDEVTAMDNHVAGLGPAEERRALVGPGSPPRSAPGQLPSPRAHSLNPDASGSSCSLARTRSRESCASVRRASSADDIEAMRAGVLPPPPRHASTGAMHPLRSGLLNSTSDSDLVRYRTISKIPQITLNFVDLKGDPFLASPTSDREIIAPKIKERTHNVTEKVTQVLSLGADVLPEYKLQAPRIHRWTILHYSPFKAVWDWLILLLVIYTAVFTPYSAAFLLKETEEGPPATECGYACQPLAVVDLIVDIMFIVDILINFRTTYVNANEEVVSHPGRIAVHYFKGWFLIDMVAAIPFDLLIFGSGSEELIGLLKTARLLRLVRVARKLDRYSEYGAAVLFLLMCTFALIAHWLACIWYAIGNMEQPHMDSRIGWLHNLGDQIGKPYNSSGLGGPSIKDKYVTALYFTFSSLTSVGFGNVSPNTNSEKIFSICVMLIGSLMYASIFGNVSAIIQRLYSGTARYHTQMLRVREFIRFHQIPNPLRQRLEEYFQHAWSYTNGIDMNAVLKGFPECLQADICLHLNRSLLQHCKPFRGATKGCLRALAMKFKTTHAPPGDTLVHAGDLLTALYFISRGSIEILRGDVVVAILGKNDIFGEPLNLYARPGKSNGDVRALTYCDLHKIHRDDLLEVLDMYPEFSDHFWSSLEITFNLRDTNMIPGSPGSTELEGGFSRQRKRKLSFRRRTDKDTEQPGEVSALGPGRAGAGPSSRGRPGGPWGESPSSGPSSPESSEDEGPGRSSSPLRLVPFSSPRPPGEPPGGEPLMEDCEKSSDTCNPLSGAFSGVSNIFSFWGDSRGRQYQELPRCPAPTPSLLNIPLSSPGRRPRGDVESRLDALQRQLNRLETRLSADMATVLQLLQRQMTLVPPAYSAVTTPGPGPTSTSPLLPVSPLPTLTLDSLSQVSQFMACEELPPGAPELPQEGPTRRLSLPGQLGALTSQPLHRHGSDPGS

[8] = Terminal half life in rhesus monkey at 20 mg/kg, po; assay type: ADME, organism-based, Macaca mulatta; design: dose 20 mg/kg, route oral; conditions: in vivo, read-out: beta t1/2 (converted); outline: as §1
[9] = Kinetic solubility in PBS buffer at pH 7; assay type: physicochemical; conditions: read-out: Kinetic_solubility
[10] = Oral bioavailability in rhesus monkey at 20 mg/kg; assay type: ADME, organism-based, Macaca mulatta; conditions: in vivo; outline: as §3
[11] = Plasma protein binding in human at 1000 ng/mL by equilibrium dialysis; assay type: ADME, cell-free; conditions: read-out: PPB; outline: as §2
[12] = Cmax in beagle dog at 5 mg/kg, po; assay type: ADME, organism-based, Canis lupus familiaris; design: dose 5 mg/kg, route oral; conditions: in vivo; outline: as §3
[13] = Terminal half life in BALB/c nude mouse at 50 mg/kg, po; assay type: ADME, organism-based; design: dose 50 mg/kg, route oral; conditions: in vivo, read-out: beta t1/2 (converted); outline: as §1
[14] = Half life in rhesus monkey live microsomes at 5 uM; assay type: ADME, Macaca mulatta; conditions: liver microsomes
Outline: (§4)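 Compound at 5 μM with human, mouse or dog microsomes at 0.87 mg/mL, or rat and monkey microsomes at 1 mg/mL, in 50 mM potassium phosphate pH 7.4 with NADPH regenerating system at 37 °C.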

[15] = Cmax in BALB/c nude mouse at 50 mg/kg, po; assay type: ADME, organism-based; design: dose 50 mg/kg, route oral; conditions: in vivo; outline: as §3
[16] = target: Cyclin-dependent kinase 9 (Homo sapiens, UniProt P50750); test: Inhibition of CDK9
Sequence of Cyclin-dependent kinase 9 (P50750 whole entry): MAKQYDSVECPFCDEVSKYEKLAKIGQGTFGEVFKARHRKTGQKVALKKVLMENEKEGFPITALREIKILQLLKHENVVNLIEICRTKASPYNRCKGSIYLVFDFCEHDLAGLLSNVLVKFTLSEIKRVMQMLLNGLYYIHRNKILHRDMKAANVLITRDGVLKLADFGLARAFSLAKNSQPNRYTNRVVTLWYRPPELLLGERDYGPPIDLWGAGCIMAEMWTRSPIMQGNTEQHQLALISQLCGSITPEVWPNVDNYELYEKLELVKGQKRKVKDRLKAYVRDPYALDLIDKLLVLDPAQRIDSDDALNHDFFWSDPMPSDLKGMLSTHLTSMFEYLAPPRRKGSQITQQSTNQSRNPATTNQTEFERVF

Cytochrome P450 3A4 = Cytochrome P450 3A4 (Homo sapiens, UniProt P08684); test: Induction of CYP3A4 in human liver microsomes; assay type: ADME, Microsome
Sequence of Cytochrome P450 3A4 (P08684 whole entry): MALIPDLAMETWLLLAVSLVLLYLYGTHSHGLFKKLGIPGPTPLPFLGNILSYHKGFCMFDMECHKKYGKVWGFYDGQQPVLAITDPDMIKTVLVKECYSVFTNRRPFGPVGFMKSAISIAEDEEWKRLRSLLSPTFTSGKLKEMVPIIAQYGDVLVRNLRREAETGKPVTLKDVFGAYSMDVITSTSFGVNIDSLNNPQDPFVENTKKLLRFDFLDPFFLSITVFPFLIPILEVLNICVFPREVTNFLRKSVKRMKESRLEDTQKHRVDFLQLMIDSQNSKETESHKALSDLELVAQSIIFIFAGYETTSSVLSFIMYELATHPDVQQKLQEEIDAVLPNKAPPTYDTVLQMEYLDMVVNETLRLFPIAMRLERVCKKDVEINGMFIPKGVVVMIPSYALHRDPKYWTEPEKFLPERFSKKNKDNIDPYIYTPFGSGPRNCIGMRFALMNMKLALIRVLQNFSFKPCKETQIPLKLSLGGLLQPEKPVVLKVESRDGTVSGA

[17] = Thermodynamic solubility of the compound at pH 7; assay type: physicochemical; conditions: buffer, read-out: Therm_solubility
Outline: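 The citrate salt (~5 mg) was made up at 5 mg/mL in pH-buffered solution, in triplicate. It was shaken 24 h at 600 rpm at room temperature, filtered (0.4 μm) and the final pH recorded. The filtrate was diluted in acetonitrile/water (1:1), centrifuged and quantified by HPLC-UV. Two determinations were made on two different batches.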

[18] = Cmax in Wistar rat at 50 mg/kg, po; assay type: ADME, organism-based; design: dose 50 mg/kg, route oral; conditions: in vivo; outline: as §3
[19] = Half life in rat liver microsomes at 5 uM; assay type: ADME, Microsome; outline: as §4
Cytochrome P450 1A2 [20] = target: T1, Cytochrome P450 1A2; test: Inhibition of CYP1A2 in human liver microsomes using phenacetin as substrate by LC-MS/MS analysis; assay type: ADME, Microsome
[21] = Apparent permeability from apical to basal side of human Caco2 cells at 10 uM after 120 mins by LC-MS/MS analysis; assay type: ADME, cell-based; conditions: Caco-2
Outline: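 Caco-2 monolayers (passage 40–60) seeded at 1 × 10⁵ cells/cm² and used on day 20; 10 μM compound (1% DMSO final) in HBSS pH 7.4 with 25 mM HEPES and 4.45 mM glucose, 120 min at 37 °C, 5% CO2. Both directions run in duplicate, quantified by LC-MS/MS; lucifer yellow checks monolayer integrity.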

Cytochrome P450 2C19 = Cytochrome P450 2C19 (Homo sapiens, UniProt P33261); test: Inhibition of CYP2C19 in human liver microsomes using omeprazole as substrate by LC-MS/MS analysis; assay type: ADME, Microsome
Sequence of Cytochrome P450 2C19 (P33261 whole entry): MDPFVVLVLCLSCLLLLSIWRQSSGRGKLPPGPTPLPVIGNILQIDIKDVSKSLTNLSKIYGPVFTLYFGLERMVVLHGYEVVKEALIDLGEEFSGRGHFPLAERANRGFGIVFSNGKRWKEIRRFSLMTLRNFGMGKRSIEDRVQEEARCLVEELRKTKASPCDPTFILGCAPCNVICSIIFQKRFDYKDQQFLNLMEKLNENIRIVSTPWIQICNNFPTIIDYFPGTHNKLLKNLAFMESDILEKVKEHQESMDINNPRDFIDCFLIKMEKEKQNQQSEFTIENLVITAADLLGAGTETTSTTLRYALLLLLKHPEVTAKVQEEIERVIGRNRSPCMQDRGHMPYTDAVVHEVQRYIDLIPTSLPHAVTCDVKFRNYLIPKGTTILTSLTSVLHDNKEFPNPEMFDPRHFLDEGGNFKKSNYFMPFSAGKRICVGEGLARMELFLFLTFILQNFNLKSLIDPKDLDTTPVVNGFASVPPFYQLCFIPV

Mus musculus = test: Antiarthritic activity in B10/R3 mouse immunized with bovine type2 collagen in Freund's complete adjuvant assessed as inhibition of increase in clinical arthritic scores at 210 mg/kg, po administered bid for 10 days measured for 10 days; assay type: functional; conditions: B10/R3, 240 h
[22] = Oral bioavailability in Wistar rat at 50 mg/kg; assay type: ADME, organism-based; conditions: in vivo; outline: as §3
[23] = Half life in dog liver microsomes at 5 uM; assay type: ADME, Canis lupus familiaris, Microsome; outline: as §4
Cytochrome P450 2D6 = Cytochrome P450 2D6 (Homo sapiens, UniProt P10635); test: Inhibition of CYP2D6 in human liver microsomes using dextromethorphan as substrate by LC-MS/MS analysis; assay type: ADME, Microsome
Sequence of Cytochrome P450 2D6 (P10635 whole entry): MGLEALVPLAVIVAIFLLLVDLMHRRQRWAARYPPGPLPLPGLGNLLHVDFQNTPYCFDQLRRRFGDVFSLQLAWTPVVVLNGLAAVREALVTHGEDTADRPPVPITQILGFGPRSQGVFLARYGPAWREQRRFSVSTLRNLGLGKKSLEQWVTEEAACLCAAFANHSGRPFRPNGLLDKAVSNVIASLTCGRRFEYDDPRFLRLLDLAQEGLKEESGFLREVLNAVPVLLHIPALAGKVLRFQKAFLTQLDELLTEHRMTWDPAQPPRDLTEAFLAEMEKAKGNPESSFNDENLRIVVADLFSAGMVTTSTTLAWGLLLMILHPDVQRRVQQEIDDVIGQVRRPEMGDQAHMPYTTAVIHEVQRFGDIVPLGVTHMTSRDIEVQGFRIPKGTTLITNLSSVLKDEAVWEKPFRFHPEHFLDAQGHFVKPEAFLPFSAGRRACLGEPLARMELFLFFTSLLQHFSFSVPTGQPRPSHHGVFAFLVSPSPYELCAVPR

HL-60 = test: Antiproliferative activity against human HL60 cells expressing FLT3 after 48 hrs by luciferase reporter gene assay; assay type: functional; conditions: HL-60, 48 h
[24] = AUC (0 to infinity) in Wistar rat at 50 mg/kg, po; assay type: ADME, organism-based; design: dose 50 mg/kg, route oral, time infinity; conditions: plasma; outline: as §3
[25] = Half life in human liver microsomes; assay type: ADME, Microsome

C1=C2COC/C=C/COCc3cc(ccc3OCCN3CCCC3)Nc3nccc(n3)C(=C1)O2 (mixture of isomers) [CT-1578]
inhibition at 10 µM (hERG): 14%
IC50 [1]: 0.23 µM
Tmax [2]: 2.3 h
fraction unbound at 1000 ng/mL [3]: 0.127
half-life [4]: 0.45 h
Activity (Cytochrome P450 1A2 [5]): Not Active
GI50 (BaF3): 0.25 µM
AUC(0-inf) [6]: 7590 ng·h/mL
IC50 [7]: > 10 µM
half-life [8]: 1.1 h
solubility kinetic [9]: > 250 µg/mL
bioavailability [10]: 32%
fraction unbound at 1000 ng/mL [11]: 0.01
Cmax [12]: 27 ng/mL
half-life [13]: 0.8 h
half-life at 5 µM [14]: 0.383 h
Cmax [15]: 1230 ng/mL
IC50 [16]: 0.036 µM
Activity (Cytochrome P450 3A4): Not Active
solubility thermodynamic [17]: 880 µg/mL
Cmax [18]: 231 ng/mL
half-life at 5 µM [19]: > 1 h
IC50 (Cytochrome P450 1A2 [20]): > 10 µM
Papp A→B at 2 h, 10 µM [21]: 24.8 ×10⁻⁶ cm/s
IC50 (Cytochrome P450 2C19): 1.4 µM
inhibition in vivo at 210 mg/kg (Mus musculus): 59%
bioavailability [22]: 6%
half-life at 5 µM [23]: > 1 h
IC50 (Cytochrome P450 2D6): > 10 µM
GI50 (HL-60): 0.85 µM
AUC(0-inf) [24]: 1500 ng·h/mL
half-life [25]: > 1 h
